In ChEMBL document CHEMBL1125032, “Structure-activity relationship of antiestrogens. Effect of the side chain and its position on the activity of 2,3-diaryl-2H-1-benzopyrans” (J Med Chem, 1990):

Tests used:
[1] = target: T1, Estrogen receptor (Rattus norvegicus) (UniProt P06211+Q62986); test: Estrogenic activity as mean uterine weight in rats on 10 ug dose; type: functional
How it was run: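 Immature female Charles Foster rats (21–23 days old, 25–40 g) received 10 µg/rat subcutaneously, suspended in 0.1 mL propylene glycol–0.9% saline (1:1, v/v), daily for three days. Controls received vehicle alone. Uterine wet weight was taken at autopsy 24 h after the final dose and given as mean ± SD in mg from 6–9 animals.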

[2] = target: Anti-estrogen binding site (AEBS) (Homo sapiens) (UniProt Q15125+Q9UBM7); test: Relative binding affinity against Antiestrogen binding site(AEBS); type: functional; settings: Rattus norvegicus
How it was run: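 Rat liver microsomal fraction was first incubated 2 h at 4 °C with 2 µM diethylstilbestrol to saturate ER sites. It was then incubated 18 h at 4 °C with competitor (1×10⁻⁹ to 3×10⁻⁶ M) and ³H-tamoxifen (1×10⁻⁹ M) in 35% DMF–TEA buffer. Charcoal-dextran was added for 15 min at 4 °C, the tubes were centrifuged at 1000g, and the supernatant was counted.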

[3] = target: T1, Estrogen receptor (Rattus norvegicus); test: Antiestrogenic activity in presence of unlabeled estradiol as mean uterine weight in rats after 0.3 ug dose; type: functional
How it was run: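 Immature female Charles Foster rats (21–23 days old, 25–40 g) were given 10 µg/rat of compound subcutaneously in 0.1 mL propylene glycol–0.9% saline (1:1, v/v) on three consecutive days. They were co-injected with 0.3 µg E2 at a different site. Controls got E2 plus vehicle. Uteri were weighed 24 h after the last injection. Values are mean ± SD, 6–9 animals.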

[4] = target: T1, Estrogen receptor (Rattus norvegicus); test: Relative binding affinity against estrogen receptor(ER); type: protein assay
How it was run: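 Uterine cytosol came from immature rats primed with 0.1 µg E2 24 h before sacrifice. It was incubated 18–20 h at 4 °C, in triplicate, with competitor (10⁻⁴–10⁻⁹ M) and ³H-E2 (5×10⁻⁹ M) in TEA buffer, pH 7.4, containing 7% DMF. Free ligand was removed with charcoal-dextran (20 min), and bound radioactivity was measured by scintillation counting.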

[5] = target: Estrogen receptor beta (Rattus norvegicus) (UniProt Q62986); test: Mean percent inhibition of Estrogen receptor beta in rat; design: concentration or dose not given beside the values; settings: concentration not given here
How it was run: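 Immature female rats were dosed subcutaneously with 10 µg/rat for three days together with 0.3 µg E2 at a separate site. Uterine weight was read 24 h after the last dose. Inhibition of E2-stimulated uterine growth was calculated from the mean uterine weights of the vehicle-alone, E2-alone and compound-plus-E2 groups.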

Chain of Estrogen receptor beta (Rattus norvegicus) (Q62986 whole entry): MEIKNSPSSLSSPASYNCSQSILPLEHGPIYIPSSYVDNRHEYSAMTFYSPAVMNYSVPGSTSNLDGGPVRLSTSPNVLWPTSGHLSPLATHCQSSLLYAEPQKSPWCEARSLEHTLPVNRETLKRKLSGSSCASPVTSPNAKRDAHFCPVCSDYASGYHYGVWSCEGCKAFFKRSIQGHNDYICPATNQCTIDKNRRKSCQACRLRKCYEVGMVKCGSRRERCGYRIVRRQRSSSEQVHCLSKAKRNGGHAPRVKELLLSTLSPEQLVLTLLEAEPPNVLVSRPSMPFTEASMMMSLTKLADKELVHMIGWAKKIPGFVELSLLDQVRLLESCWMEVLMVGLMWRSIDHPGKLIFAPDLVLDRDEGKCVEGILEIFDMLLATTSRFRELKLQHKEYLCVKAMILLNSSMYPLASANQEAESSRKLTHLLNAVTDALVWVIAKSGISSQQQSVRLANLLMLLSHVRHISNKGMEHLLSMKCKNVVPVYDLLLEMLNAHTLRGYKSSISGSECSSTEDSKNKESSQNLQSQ

| SMILES | Mean weight [1] [mg] | relative binding affinity (RBA) [2] | Mean weight [3] [mg] | relative binding affinity (RBA) [4] | inhibition [5] [%] |
| --- | --- | --- | --- | --- | --- |
| C1=C(c2ccccc2)C(c2ccc(OCCN3CCCCCC3)cc2)Oc2ccccc21 (configuration not stated) | 19.3 | 153 | 23.1 | 0.24 | 61 |
| C1=C(c2ccccc2)C(c2ccc(OCCN3CCCCC3)cc2)Oc2ccccc21 (configuration not stated) | – | 225 | – | 0.3 | 75 |
| C1=C(c2ccccc2)C(c2ccc(OCCN3CCCC3)cc2)Oc2ccccc21 (configuration not stated) | – | 134 | 26.6 | 0.5 | 56 |
| OCC(O)COc1ccc(C2Oc3ccccc3C=C2c2ccccc2)cc1 (configuration not stated) | 20.7 | – | 38.8 | – | – |
| COc1ccc2c(c1)OC(c1ccc(OCCN3CCCC3)cc1)C(c1ccccc1)=C2 (configuration not stated) | – | 66 | – | 0.4 | 48 |
| CC1=C(c2ccccc2)C(c2ccc(OCCN3CCCC3)cc2)Oc2ccccc21 (configuration not stated) | 27.2 | 150 | 27 | 9.9 | 56 |

The next lines start with the values.

| Mean weight [1] [mg] | relative binding affinity (RBA) [2] | Mean weight [3] [mg] | relative binding affinity (RBA) [4] | inhibition [5] [%] | SMILES |
| --- | --- | --- | --- | --- | --- |
| 8.7 | – | 45.9 | – | 0 | CCCCNCC(O)COc1ccc(C2Oc3ccccc3C=C2c2ccccc2)cc1 (configuration not stated) |
| 12.6 | – | 45.5 | 0.05 | 0 | Oc1ccc(C2Oc3ccccc3C=C2c2ccccc2)cc1 (configuration not stated) |
| 34.5 | 51 | 40.6 | 2.1 | 0 | CCC1=C(c2ccccc2)C(c2ccc(OCCN3CCCC3)cc2)Oc2cc(OC)ccc21 (configuration not stated) |
| 11.1 | – | 43.1 | < 0.001 | 0 | C1=C(c2ccccc2)C(c2ccccc2OCCN2CCCCC2)Oc2ccccc21 (configuration not stated) |
| 17.4 | – | 42.2 | < 0.001 | 0 | C1=C(c2ccccc2)C(c2cccc(OCCN3CCCCC3)c2)Oc2ccccc21 (configuration not stated) |
| 33.9 | 98 | 36.5 | 0.11 | 30 | CN(C)CCOc1ccc(C2Oc3ccccc3C=C2c2ccccc2)cc1 (configuration not stated) |
